Data reported in ChEMBL document CHEMBL1145773, “Design, synthesis, SAR, and molecular modeling studies of acylthiocarbamates: a novel series of potent non-nucleoside HIV-1 reverse transcriptase inhibitors structurally related to phenethylthiazolylthiourea derivatives” (J Med Chem, 2003).

What was measured:
MT-4 (Homo sapiens) = test: Concentration required to reduce the viability of mock-infected MT-4 cells by 50% was determined by MTT method; conditions: MT4
MT4 = test: Selectivity index which is the ratio of CC50 and EC50 was determined; assay type: functional, Homo sapiens
How it was run: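 MT-4 cells (1 × 10^4/well) were seeded with or without serial compound dilutions, then infected with HIV-1 IIIB at enough CCID50 for complete cytopathogenicity by day 4. Cultures were incubated at 37 °C and viability was read by MTT. […] Cytotoxicity was run in parallel on mock-infected cells, and SI = CC50/EC50. Data are means of three separate experiments.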

[1] = biological target: Human immunodeficiency virus type 1 reverse transcriptase (Human immunodeficiency virus 1, UniProt Q72547); test: Activity of selected HIV-1 N-acylthiocarbamates in enzyme assay against Virion-Associated reverse transcriptase
How it was run: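 Virion-associated RT from stock virus disrupted with 0.5% NP-40. Incubation 60 min at 37 °C, then acid-insoluble radioactivity counted on glass fiber filters.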

[2] = tested on: Human immunodeficiency virus 1; test: Concentration required to reduce the amount of p24 by 90% in HIV-1 infected C8166 cultures; assay type: functional, organism-based; conditions: Human immunodeficiency virus 1, C8166
How it was run: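 C8166 cells (1 × 10^4/well) were infected with wt HIV-1 in the presence of graded compound concentrations, with DMSO stocks diluted in culture medium. After incubation at 37 °C, p24 antigen was measured by immunoenzymatic kit. EC90 is the concentration lowering p24 by 90%.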

[3] = tested on: Human immunodeficiency virus 1; test: Anti HIV-1 activity of selected N-acylthiocarbamates against Y181C resistant mutant; assay type: functional, organism-based
How it was run: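 Acutely infected MT-4 cells (1 × 10⁴ cells/well) incubated at 37 °C with serial compound dilutions (DMSO stock, diluted in medium) and Y181C mutant virus (NIH N119; titer 1.3 × 10⁶ CCID₅₀/mL) dosed to cause full cytopathogenicity by day 4. Viability read by MTT; EC₅₀ = concentration giving 50% protection from virus-induced cytopathogenicity.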

## Cc1ccc(C(=O)N(C(=S)OCCOc2ccccc2)c2ccccc2)cc1
MT-4 (Homo sapiens)
  CC50: > 200 µM
MT4
  SI: >20.2

## O=C(c1ccco1)N(C(=S)OCCOc1ccccc1)c1ccccc1
MT-4 (Homo sapiens)
  CC50: 82 µM
MT4
  SI: 9.7

## O=C1c2ccccc2C(=O)N1CCOC(=S)N(C(=O)c1cccs1)c1cccc([N+](=O)[O-])c1
MT-4 (Homo sapiens)
  CC50: 100 µM
MT4
  SI: 263

## CC(COc1ccccc1)OC(=S)N(C(=O)c1cccc([N+](=O)[O-])c1)c1ccccc1 (stereo unspecified)
MT-4 (Homo sapiens)
  CC50: > 200 µM
MT4
  SI: >55.5

## O=C(c1ccc(Cl)c([N+](=O)[O-])c1)N(C(=S)OCCOc1ccccc1)c1ccccc1
MT-4 (Homo sapiens)
  CC50: 80 µM
MT4
  SI: 10.5

## O=C1c2ccccc2C(=O)N1CCOC(=S)N(C(=O)c1ccco1)c1ccc(Cl)cc1
[1]
  IC50: 2.3 µM
[2]
  EC90: 0.005 µM
MT-4 (Homo sapiens)
  CC50: 41 µM
MT4
  SI: 5857
[3]
  EC50: 1.7 µM

## O=C1c2ccccc2C(=O)N1CCOC(=S)N(C(=O)c1cccs1)c1cccc(F)c1
MT-4 (Homo sapiens)
  CC50: > 100 µM
MT4
  SI: >9

## CC(COc1ccccc1)OC(=S)N(C(=O)c1cccs1)c1ccc(Cl)cc1 (stereo unspecified)
MT-4 (Homo sapiens)
  CC50: > 100 µM
MT4
  SI: >9

## CCN(CC)c1ccc(N(C(=O)c2cccs2)C(=S)OCCN2C(=O)c3ccccc3C2=O)cc1
MT-4 (Homo sapiens)
  CC50: > 100 µM
MT4
  SI: 9

## O=C(c1ccccc1)N(C(=S)OCCOc1ccccc1)c1ccc(F)cc1
MT-4 (Homo sapiens)
  CC50: 70.7 µM
MT4
  SI: 17.6

## CCOc1ccc(N(C(=O)c2ccc(Cl)nc2)C(=S)OCCN2C(=O)c3ccccc3C2=O)cc1
MT4
  SI: >200

## O=C1c2ccccc2C(=O)N1CCOC(=S)N(C(=O)c1cccs1)c1ccc(Cl)cc1
[1]
  IC50: 2.5 µM
[2]
  EC90: 0.008 µM
MT-4 (Homo sapiens)
  CC50: > 200 µM
MT4
  SI: >25000
[3]
  EC50: 1 µM

## O=C1c2ccccc2C(=O)N1CCOC(=S)N(C(=O)c1ccccc1)c1ccccc1
[2]
  EC90: 0.8 µM
MT-4 (Homo sapiens)
  CC50: > 200 µM
MT4
  SI: >500
[3]
  EC50: > 100 µM

## CCc1ccccc1N(C(=O)c1cccs1)C(=S)OCCN1C(=O)c2ccccc2C1=O
MT-4 (Homo sapiens)
  CC50: > 100 µM
MT4
  SI: >9

## O=C(c1cc(Cl)cc(Cl)c1)N(C(=S)OCCOc1ccccc1)c1ccccc1
MT-4 (Homo sapiens)
  CC50: 43 µM
MT4
  SI: 4.8

## S=C(NCCc1ccccn1)Nc1ccc(Br)cn1 [TROVIRDINE]
[1]
  IC50: 4.2 µM
[2]
  EC90: 0.015 µM
MT-4 (Homo sapiens)
  CC50: 60 µM
MT4
  SI: 3000
[3]
  EC50: 1.2 µM

## O=C1c2ccccc2C(=O)N1CCOC(=S)N(C(=O)c1cccs1)c1cccc(C(F)(F)F)c1
MT-4 (Homo sapiens)
  CC50: > 100 µM
MT4
  SI: >9

## CC(COc1ccccc1)OC(=S)N(C(=O)Oc1ccccc1)c1ccccc1 (stereo unspecified)
MT-4 (Homo sapiens)
  CC50: > 200 µM

## O=C(/C=C/c1ccccc1)N(C(=S)OCCc1ccccc1)c1ccccc1
MT-4 (Homo sapiens)
  CC50: 40.4 µM
MT4
  SI: 9

## O=C1c2ccccc2C(=O)N1CCOC(=S)N(C(=O)c1cccs1)c1cccc(Br)c1
MT-4 (Homo sapiens)
  CC50: 53 µM
MT4
  SI: 44

## O=C(c1ccco1)N(C(=S)OCc1ccccc1)c1ccccc1
MT4
  SI: 1.9

## O=C1c2ccccc2C(=O)N1CCOC(=S)N(C(=O)c1ccccc1)c1ccc(Cl)cc1
[2]
  EC90: 0.13 µM
MT-4 (Homo sapiens)
  CC50: > 200 µM
MT4
  SI: >2000
[3]
  EC50: > 100 µM

## CC(COc1ccccc1)OC(=S)N(C(=O)c1ccccc1)c1ccccc1 (stereo unspecified)
MT-4 (Homo sapiens)
  CC50: > 200 µM
MT4
  SI: >153.8

## O=C(c1ccccc1)N(C(=S)OCCOc1ccccc1)C1CCCCC1
MT-4 (Homo sapiens)
  CC50: > 200 µM

## O=C(c1ccc(Cl)cc1Cl)N(C(=S)OCCOc1ccccc1)c1ccccc1
MT-4 (Homo sapiens)
  CC50: 43 µM
MT4
  SI: 3.7

## O=C(c1ccccc1)N(C(=S)OCc1ccco1)c1ccccc1
MT-4 (Homo sapiens)
  CC50: 38.3 µM

## O=C(c1ccccc1)N(C(=S)OCCc1ccccc1)c1ccccc1
MT-4 (Homo sapiens)
  CC50: 91 µM
MT4
  SI: 22

## O=C(c1cccs1)N(C(=S)OCCOc1ccccc1)c1ccccc1
MT-4 (Homo sapiens)
  CC50: 125 µM
MT4
  SI: 14.5

## CC(COc1ccccc1)OC(=S)N(C(=O)c1cccs1)c1cccc(Cl)c1 (stereo unspecified)
MT-4 (Homo sapiens)
  CC50: > 100 µM
MT4
  SI: >9

## O=C1c2ccccc2C(=O)N1CCOC(=S)N(C(=O)c1cccs1)c1cccc(Cl)c1
MT-4 (Homo sapiens)
  CC50: > 100 µM
MT4
  SI: >17

## O=C(/C=C/c1ccccc1)N(C(=S)OCCOc1ccccc1)c1ccccc1
MT-4 (Homo sapiens)
  CC50: 66.6 µM
MT4
  SI: 8.65

## Cc1ccccc1N(C(=O)c1cccs1)C(=S)OCCN1C(=O)c2ccccc2C1=O
MT-4 (Homo sapiens)
  CC50: > 100 µM
MT4
  SI: >9

## O=C1c2ccccc2C(=O)N1CCOC(=S)N(C(=O)c1ccc(Cl)cc1)c1ccc(Cl)cc1
[2]
  EC90: 0.02 µM
MT-4 (Homo sapiens)
  CC50: > 100 µM
MT4
  SI: >4000
[3]
  EC50: 11.6 µM

## CCCOC(=O)N(C(=S)OC(C)COc1ccccc1)c1ccccc1 (stereo unspecified)
MT-4 (Homo sapiens)
  CC50: > 200 µM
MT4
  SI: >1.5

## CC(COc1ccccc1)OC(=S)N(C(=O)c1ccco1)c1ccccc1 (stereo unspecified)
MT-4 (Homo sapiens)
  CC50: 51.5 µM
MT4
  SI: 39.6

## O=C(c1ccco1)N(C(=S)OCCc1ccccc1)c1ccccc1
MT-4 (Homo sapiens)
  CC50: 102 µM
MT4
  SI: 24

## CCc1ccc(N(C(=O)c2ccco2)C(=S)OCCN2C(=O)c3ccccc3C2=O)cc1
MT-4 (Homo sapiens)
  CC50: > 100 µM
MT4
  SI: >3333

## O=C(c1ccc(Cl)cc1)N(C(=S)OCCc1ccccc1)c1ccccc1
MT-4 (Homo sapiens)
  CC50: 43 µM
MT4
  SI: 10.7

## O=C1c2ccccc2C(=O)N1CCOC(=S)N(C(=O)c1cccs1)c1ccc([N+](=O)[O-])cc1
MT-4 (Homo sapiens)
  CC50: 168 µM
MT4
  SI: 16800
[3]
  EC50: 58 µM

## CC(COc1ccccc1)OC(=S)N(C(=O)c1cccc2ccccc12)c1ccccc1 (stereo unspecified)
MT4
  SI: >33.3

## O=C1c2ccccc2C(=O)N1CCOC(=S)N(C(=O)c1cccs1)c1ccc(I)cc1
MT-4 (Homo sapiens)
  CC50: 18 µM
MT4
  SI: 1800

## COc1ccccc1N(C(=O)c1cccs1)C(=S)OCCN1C(=O)c2ccccc2C1=O
MT-4 (Homo sapiens)
  CC50: > 100 µM
MT4
  SI: >9

## CC(COc1ccccc1)OC(=S)N(C(=O)c1cccs1)c1ccccc1 (stereo unspecified)
MT-4 (Homo sapiens)
  CC50: > 200 µM
MT4
  SI: >100

## COc1cc(C(=O)N(C(=S)OCCOc2ccccc2)c2ccccc2)cc(OC)c1OC
MT-4 (Homo sapiens)
  CC50: > 200 µM
MT4
  SI: >20.8

## COc1cccc(N(C(=O)c2cccs2)C(=S)OCCN2C(=O)c3ccccc3C2=O)c1
MT-4 (Homo sapiens)
  CC50: > 100 µM
MT4
  SI: >28

## O=C1c2ccccc2C(=O)N1CCOC(=S)N(C(=O)c1cccs1)c1ccc(F)cc1
MT-4 (Homo sapiens)
  CC50: > 100 µM
MT4
  SI: >1000

## O=C(c1ccccc1)N(C(=S)OCCOc1ccccc1)c1ccccc1
MT-4 (Homo sapiens)
  CC50: 122 µM
MT4
  SI: 15.2

## CC(COc1ccccc1)OC(=S)N(C(=O)c1cccs1)c1ccc([N+](=O)[O-])cc1 (stereo unspecified)
MT-4 (Homo sapiens)
  CC50: 63 µM
MT4
  SI: 10.5

## CC(=O)c1cccc(N(C(=O)c2cccs2)C(=S)OCCN2C(=O)c3ccccc3C2=O)c1
MT-4 (Homo sapiens)
  CC50: > 100 µM
MT4
  SI: >17

## Cc1ccc(N(C(=O)c2cccs2)C(=S)OCCN2C(=O)c3ccccc3C2=O)cc1
MT-4 (Homo sapiens)
  CC50: > 100 µM
MT4
  SI: >250

## O=C(COc1ccccc1)N(C(=S)OCCOc1ccccc1)c1ccccc1
MT-4 (Homo sapiens)
  CC50: 103 µM
MT4
  SI: 17.1

## CC(=O)Oc1ccccc1C(=O)N(C(=S)OCCOc1ccccc1)c1ccccc1
MT-4 (Homo sapiens)
  CC50: > 200 µM
MT4
  SI: >21

## CC(COc1ccccc1)OC(=S)N(C(=O)COc1ccccc1)c1ccccc1 (stereo unspecified)
MT-4 (Homo sapiens)
  CC50: 122 µM
MT4
  SI: 87.4

## O=C(c1ccc(Cl)cc1)N(C(=S)OCCOc1ccccc1)c1ccccc1
MT-4 (Homo sapiens)
  CC50: 133 µM
MT4
  SI: 12.9

## O=C1c2ccccc2C(=O)N1CCOC(=S)N(C(=O)c1ccccc1)c1ccc(Br)cc1
MT-4 (Homo sapiens)
  CC50: > 200 µM
MT4
  SI: >5714

## Cc1cccc(N(C(=O)c2cccs2)C(=S)OCCN2C(=O)c3ccccc3C2=O)c1
MT-4 (Homo sapiens)
  CC50: > 100 µM
MT4
  SI: >10

## O=C1c2ccccc2C(=O)N1CCOC(=S)N(C(=O)c1cccs1)c1ccccc1Cl
MT-4 (Homo sapiens)
  CC50: > 100 µM
MT4
  SI: 9

## CCCCOC(=O)N(C(=S)OC(C)COc1ccccc1)c1ccccc1 (stereo unspecified)
MT-4 (Homo sapiens)
  CC50: > 200 µM
MT4
  SI: >4

## O=C(c1ccccc1)N(C(=S)OCCSc1ccccc1)c1ccccc1
MT-4 (Homo sapiens)
  CC50: 44 µM

## O=C1c2ccccc2C(=O)N1CCOC(=S)N(C(=O)c1ccco1)c1ccc([N+](=O)[O-])cc1
[2]
  EC90: 0.005 µM
MT-4 (Homo sapiens)
  CC50: 18 µM
MT4
  SI: 2250
[3]
  EC50: 14 µM
